Activity calls are given as the source filed them. The calls are words filed in the database; no cut-off is given here.
What was measured:
SGC-7901 [1] = assay: Cytotoxicity against human SGC7901 cells after 48 hrs by MTT assay; assay type: functional, cell-based; details: SGC-7901, 48 h
How it was run: (§1)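 Cells at 5–10 × 10³/well grown overnight in RPMI-1640, then exposed in triplicate to a concentration series for 48 h. MTT (1 mg/mL) added for the final 4 h, formazan dissolved in DMSO, read at 570 nm against 595 nm reference. Untreated cells served as negative control, 1% Triton-treated cells as positive control. Inhibition calculated relative to negative-control OD. IC50 taken as concentration giving 50% growth inhibition.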

MCF7 [2] = assay: Cytotoxicity against human MCF7 cells after 48 hrs by MTT assay; assay type: functional, cell-based; details: MCF7, 48 h; how it was run: as §1
MDA-MB-231 [3] = assay: Cytotoxicity against human MDA-MB-231 cells after 48 hrs by MTT assay; assay type: functional, cell-based; details: MDA-MB-231, 48 h; how it was run: as §1
U-251 [4] = assay: Cytotoxicity against human U251 cells after 48 hrs by MTT assay; assay type: functional, cell-based; details: U-251, 48 h; how it was run: as §1
[5] = Cytotoxicity against human U87 cells after 48 hrs by MTT assay; assay type: functional, cell-based, U-87MG ATCC; details: U-87 MG; how it was run: as §1
U-87MG ATCC = assay: Induction of NO production in human U87 cells at 100 uM after 30 to 300 mins by Griess assay; assay type: functional, cell-based
How it was run: (§2)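 Cells treated with compound at 100 µM. Nitrate/nitrite in cell lysates measured by Griess reaction at 540 nm over 30–300 min and quantified from a sodium nitrate standard curve. Diluent-treated cells gave background. Reported values are means of two experiments at 240 min post-treatment.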

MDA-MB-231 [6] = assay: Induction of NO production in human MDA-MB-231 cells at 100 uM after 30 to 300 mins by Griess assay; assay type: functional, cell-based; how it was run: as §2
MCF7 [7] = assay: Induction of NO production in human MCF7 cells at 100 uM after 30 to 300 mins by Griess assay; assay type: functional, cell-based; how it was run: as §2
U-251 [8] = assay: Induction of NO production in human U251 cells at 100 uM after 30 to 300 mins by Griess assay; assay type: functional, cell-based; how it was run: as §2
SGC-7901 [9] = assay: Induction of NO production in human SGC7901 cells at 100 uM after 30 to 300 mins by Griess assay; assay type: functional, cell-based; how it was run: as §2

Compound: CC(C)=CCC/C(C)=C/CC/C(C)=C/CSc1ccccc1C(=O)NCC(=O)OCCCCOc1no[n+]([O-])c1S(=O)(=O)c1ccccc1
- IC50 (SGC-7901 [1]): > 50 µM
- IC50 (MCF7 [2]): 25.1 µM
- IC50 (MDA-MB-231 [3]): 9.99 µM
- IC50 (U-251 [4]): 28.2 µM
- IC50 [5]: > 50 µM

Compound: CC(C)=CCC/C(C)=C/CC/C(C)=C/CSc1ccccc1C(=O)N1CCC[C@H]1C(=O)OC(C)CCOc1no[n+]([O-])c1S(=O)(=O)c1ccccc1 (stereo not given in full)
- IC50 (SGC-7901 [1]): 13.9 µM
- IC50 (MCF7 [2]): 6.5 µM
- IC50 (MDA-MB-231 [3]): 1.54 µM
- IC50 (U-251 [4]): 7.93 µM
- IC50 [5]: 8.47 µM

Compound: CC(C)=CCC/C(C)=C/CC/C(C)=C/CSc1ccccc1C(=O)N[C@@H](Cc1ccccc1)C(=O)OCCCCOc1no[n+]([O-])c1S(=O)(=O)c1ccccc1
- IC50 (SGC-7901 [1]): > 50 µM
- IC50 (MCF7 [2]): > 50 µM
- IC50 (MDA-MB-231 [3]): > 50 µM
- IC50 (U-251 [4]): > 50 µM
- IC50 [5]: > 50 µM

Compound: CC(C)=CCC/C(C)=C/CC/C(C)=C/CSc1ccccc1C(=O)N[C@@H](C)C(=O)OCCCCOc1no[n+]([O-])c1S(=O)(=O)c1ccccc1
- IC50 (SGC-7901 [1]): 44.6 µM
- IC50 (MCF7 [2]): 8.68 µM
- IC50 (MDA-MB-231 [3]): > 50 µM
- IC50 (U-251 [4]): 7.95 µM
- IC50 [5]: 26.4 µM

Compound: CC(C)=CCC/C(C)=C/CC/C(C)=C/CSc1ccccc1C(=O)N1CCC[C@H]1C(=O)OCCOCCOc1no[n+]([O-])c1S(=O)(=O)c1ccccc1
- Activity (U-87MG ATCC): Active
- Activity (MDA-MB-231 [6]): Active
- IC50 (SGC-7901 [1]): 7.86 µM
- Activity (MCF7 [7]): Active
- Activity (U-251 [8]): Active
- IC50 (MCF7 [2]): 8.77 µM
- IC50 (MDA-MB-231 [3]): 3.16 µM
- Activity (SGC-7901 [9]): Active
- IC50 (U-251 [4]): 4.83 µM
- IC50 [5]: 12.9 µM

Compound: CC(C)=CCC/C(C)=C/CC/C(C)=C/CSc1ccccc1C(=O)N[C@@H](Cc1ccccc1)C(=O)OC(C)CCOc1no[n+]([O-])c1S(=O)(=O)c1ccccc1 (stereo not given in full)
- Activity (U-87MG ATCC): Active
- Activity (MDA-MB-231 [6]): Active
- IC50 (SGC-7901 [1]): > 50 µM
- Activity (MCF7 [7]): Active
- Activity (U-251 [8]): Active
- IC50 (MCF7 [2]): > 50 µM
- IC50 (MDA-MB-231 [3]): > 50 µM
- Activity (SGC-7901 [9]): Active
- IC50 (U-251 [4]): > 50 µM
- IC50 [5]: > 50 µM

Compound: CNC(=O)c1cc(Oc2ccc(NC(=O)Nc3ccc(Cl)c(C(F)(F)F)c3)cc2)ccn1 [SORAFENIB]
- IC50 (SGC-7901 [1]): 10.4 µM
- IC50 (MCF7 [2]): 8.83 µM
- IC50 (MDA-MB-231 [3]): 4.77 µM
- IC50 (U-251 [4]): 24.7 µM
- IC50 [5]: 21.1 µM

Compound: CC(C)=CCC/C(C)=C/CC/C(C)=C/CSc1ccccc1C(=O)N[C@@H](Cc1ccccc1)C(=O)OCCOCCOc1no[n+]([O-])c1S(=O)(=O)c1ccccc1
- IC50 (SGC-7901 [1]): > 50 µM
- IC50 (MCF7 [2]): > 50 µM
- IC50 (MDA-MB-231 [3]): > 50 µM
- IC50 (U-251 [4]): > 50 µM
- IC50 [5]: > 50 µM

Compound: CC(C)=CCC/C(C)=C/CC/C(C)=C/CSc1ccccc1C(=O)N1CCC[C@H]1C(=O)OCCCCOc1no[n+]([O-])c1S(=O)(=O)c1ccccc1
- IC50 (SGC-7901 [1]): 22.5 µM
- IC50 (MCF7 [2]): 7.47 µM
- IC50 (MDA-MB-231 [3]): 3.14 µM
- IC50 (U-251 [4]): 6.99 µM
- IC50 [5]: 9 µM

Compound: CC(C)=CCC/C(C)=C/CC/C(C)=C/CSc1ccccc1C(=O)N[C@@H](Cc1ccccc1)C(=O)OCC#CCOc1no[n+]([O-])c1S(=O)(=O)c1ccccc1
- IC50 (SGC-7901 [1]): > 50 µM
- IC50 (MCF7 [2]): > 50 µM
- IC50 (MDA-MB-231 [3]): > 50 µM
- IC50 (U-251 [4]): > 50 µM
- IC50 [5]: > 50 µM

Compound: CC(C)=CCC/C(C)=C/CC/C(C)=C/CSc1ccccc1C(=O)N[C@@H](C)C(=O)OC(C)CCOc1no[n+]([O-])c1S(=O)(=O)c1ccccc1 (stereo not given in full)
- IC50 (SGC-7901 [1]): > 50 µM
- IC50 (MCF7 [2]): 11.1 µM
- IC50 (MDA-MB-231 [3]): 5.05 µM
- IC50 (U-251 [4]): 15.3 µM
- IC50 [5]: 20.4 µM
